Assay [1] has as its target Human immunodeficiency virus type 1 reverse transcriptase (Human immunodeficiency virus 1, UniProt Q72547, P236L). The experiment in a line: Inhibitory concentration against mutant reverse transcriptase of P236L was determined which is in turn resistant to BHAP. The method, boiled down:
(§1)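 The enzyme was either p66/p51 heterodimer purified to near homogeneity or crude E. coli lysate containing the mutant RT. Inhibitory concentration was measured in an RT enzyme assay.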

In assay [2] the target is Human immunodeficiency virus type 1 reverse transcriptase (Human immunodeficiency virus 1, UniProt Q72547, L100I). The assay is described as follows: Inhibitory concentration against mutant reverse transcriptase of L100I was determined which is in turn resistant TIBO. The method, boiled down:
as §1

The target of assay [3] is Human immunodeficiency virus type 1 reverse transcriptase (Human immunodeficiency virus 1, UniProt Q72547, Y181C). The assay is described as follows: Inhibitory activity against HIV-1 Y181C Reverse transcriptase (RT). The method, boiled down:
as §1

Assay [4] concerns the target Human immunodeficiency virus type 1 reverse transcriptase (Human immunodeficiency virus 1, UniProt Q72547). The assay is described as follows: Inhibitory concentration against HIV-1 wild type Reverse transcriptase (RT).
In assay [5] the target is Human immunodeficiency virus type 1 reverse transcriptase (Human immunodeficiency virus 1, UniProt Q72547, E138K). The experiment in a line: Inhibitory concentration against mutant reverse transcriptase of E138K was determined which is in turn resistant to TSAO. The method, boiled down:
as §1

Assay [6] deals with Human immunodeficiency virus type 1 reverse transcriptase (Human immunodeficiency virus 1, UniProt Q72547, K103N). The experiment in a line: Inhibitory concentration against mutant reverse transcriptase of K103N was determined which is in turn resistant to pyridinones. The method, boiled down:
as §1

The next assay concerns C8166. The experiment in a line: Inhibitory concentration against cell culture of Human T-cell line c8166 infected with HIV-1 IIIB strain was determined. Format: functional, cell-based.

The IC50 is the midpoint of a concentration-inhibition curve. High values mean a need for much substance, low ones inhibition by little substance.

Each structure is given as a SMILES string.

As for `CCN1c2ncccc2C(=O)N(C)c2ccc(-c3cc[nH]c3)nc21`, the IC50 in assay [1] was 130 nM; in assay [2], 410 nM; in assay [3], 40 nM; in assay [4], 30 nM; in assay [5] it was 70 nM; in assay [6], 50 nM. Also, in the assay with C8166, the IC50 turned out to be 40 nM.
As to `CN1C(=O)c2cccnc2N(C2CC2)c2nc(-c3cn[nH]c3)ccc21`, the IC50 in assay [1] was determined as 340 nM; in assay [2], 1500 nM; in assay [3], 50 nM; in assay [4], 60 nM; in assay [5], 460 nM; in assay [6] it was 420 nM. In the assay on C8166, this molecule yielded an IC50 of 120 nM.
Regarding `CCN1c2ncccc2C(=O)N(C)c2ccc(-c3ccc(N)nc3)nc21`, the IC50 in assay [1] was determined as 40 nM; in assay [2], 240 nM; in assay [3], 260 nM; in assay [4], 50 nM; in assay [5], 20 nM; in assay [6], 410 nM. Besides, half-maximal inhibition in the assay with C8166 (IC50) required 240 nM.

Source of the values: ChEMBL document CHEMBL1128204, “Novel non-nucleoside inhibitors of human immunodeficiency virus type 1 (HIV-1) reverse transcriptase. 4. 2-Substituted dipyridodiazepinones as potent inhibitors of both wild-type and cysteine-181 HIV-1 reverse transcriptase enzymes” (J Med Chem, 1995).
